Reference: ChEMBL document CHEMBL1155222, “Synthesis and anticancer activity of N-bis(trifluoromethyl)alkyl-N'-thiazolyl and N-bis(trifluoromethyl)alkyl-N'-benzothiazolyl ureas” (2009)
Active and inactive are the calls of the source. The rule behind the calls is not given here.

Experiments:
Type in all cases: functional
[1] = system: CCRF-CEM; test: Anticancer activity against human CCRF-CEM cells after 48 hrs by sulforhodamine B assay
Procedure, shortened: (§1)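 NCI 60-cell-line screen. Cells grown in RPMI 1640 with 5% FBS and 2 mM L-glutamine, plated at 5000–40,000 cells/well, and preincubated 24 h at 37 °C under 5% CO2. Compounds were taken from DMSO stocks and tested at five final concentrations, 10^-4 to 10^-8 M, for 48 h. Cells were TCA-fixed, stained with 0.4% SRB, and read at 515 nm. GI50, TGI and LC50 were derived as log molar values.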

[2] = system: HL-60(TB); test: Anticancer activity against human HL-60(TB) cells after 48 hrs by sulforhodamine B assay
Procedure, shortened: (§2)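 NCI 60-cell-line screen. Cells were grown in RPMI 1640 with 5% FBS and 2 mM L-glutamine, seeded at 5000–40,000 cells/well and preincubated 24 h at 37 °C, 5% CO2. Compounds in DMSO were diluted in medium with gentamicin and tested at five concentrations (10^-4 to 10^-8 M) for 48 h. Cells were then fixed with TCA, stained with SRB and read at 515 nm.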

[3] = system: K562; test: Anticancer activity against human K562 cells after 48 hrs by sulforhodamine B assay; procedure, shortened: as §1
[4] = system: MOLT-4; test: Anticancer activity against human MOLT4 cells after 48 hrs by sulforhodamine B assay; procedure, shortened: as §1
[5] = system: RPMI8266; test: Anticancer activity against human […] cells after 48 hrs by sulforhodamine B assay; procedure, shortened: as §1
[6] = system: SR; test: Anticancer activity against human SR cells after 48 hrs by sulforhodamine B assay
Procedure, shortened: (§3)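 NCI 60-cell-line panel; cells grown in RPMI 1640 with 5% FBS and 2 mM L-glutamine, plated at 5000–40,000 cells/well and preincubated 24 h at 37 °C, 5% CO2. Compounds came from DMSO stocks diluted in medium with gentamicin and were tested at five final concentrations, 10^-4 to 10^-8 M, for 48 h. Cells were fixed with TCA, stained with SRB and read at 515 nm. GI50, TGI and LC50 were derived as log molar values.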

[7] = system: A549; test: Anticancer activity against human A549 cells after 48 hrs by sulforhodamine B assay; procedure, shortened: as §1
[8] = system: EKVX; test: Anticancer activity against human EKVX cells after 48 hrs by sulforhodamine B assay; procedure, shortened: as §1
[9] = system: HOP-62; test: Anticancer activity against human HOP62 cells after 48 hrs by sulforhodamine B assay; procedure, shortened: as §1
[10] = system: HOP-92; test: Anticancer activity against human HOP92 cells after 48 hrs by sulforhodamine B assay; procedure, shortened: as §1
[11] = system: NCI-H226; test: Anticancer activity against human NCI-H226 cells after 48 hrs by sulforhodamine B assay; procedure, shortened: as §1
[12] = system: NCI-H322M; test: Anticancer activity against human NCI-H322M cells after 48 hrs by sulforhodamine B assay; procedure, shortened: as §1
[13] = system: NCI-H460; test: Anticancer activity against human NCI-H460 cells after 48 hrs by sulforhodamine B assay; procedure, shortened: as §1
[14] = system: NCI-H522; test: Anticancer activity against human NCI-H522 cells after 48 hrs by sulforhodamine B assay; procedure, shortened: as §1
[15] = system: NCI-H23; test: Anticancer activity against human NCI-H23 cells after 48 hrs by sulforhodamine B assay; procedure, shortened: as §2
[16] = system: COLO 205; test: Anticancer activity against human COLO205 cells after 48 hrs by sulforhodamine B assay; procedure, shortened: as §1
[17] = system: HCC 2998; test: Anticancer activity against human HCC2998 cells after 48 hrs by sulforhodamine B assay; procedure, shortened: as §1
[18] = system: HCT-116; test: Anticancer activity against human HCT116 cells after 48 hrs by sulforhodamine B assay; procedure, shortened: as §1
[19] = system: HCT-15; test: Anticancer activity against human HCT15 cells after 48 hrs by sulforhodamine B assay; procedure, shortened: as §1
[20] = system: HT-29; test: Anticancer activity against human HT-29 cells after 48 hrs by sulforhodamine B assay; procedure, shortened: as §1
[21] = system: KM12; test: Anticancer activity against human KM12 cells after 48 hrs by sulforhodamine B assay; procedure, shortened: as §1
[22] = system: SW-620; test: Anticancer activity against human SW620 cells after 48 hrs by sulforhodamine B assay; procedure, shortened: as §3
[23] = system: SF-268; test: Anticancer activity against human SF268 cells after 48 hrs by sulforhodamine B assay; procedure, shortened: as §1
[24] = system: SF-295; test: Anticancer activity against human SF295 cells after 48 hrs by sulforhodamine B assay; procedure, shortened: as §1
[25] = system: SF-539; test: Anticancer activity against human SF539 cells after 48 hrs by sulforhodamine B assay; procedure, shortened: as §1
[26] = system: SNB-19; test: Anticancer activity against human SNB19 cells after 48 hrs by sulforhodamine B assay; procedure, shortened: as §3
[27] = system: SNB-75; test: Anticancer activity against human SNB75 cells after 48 hrs by sulforhodamine B assay; procedure, shortened: as §3
[28] = system: U-251; test: Anticancer activity against human U251 cells after 48 hrs by sulforhodamine B assay; procedure, shortened: as §3
[29] = system: LOX IMVI; test: Anticancer activity against human LOXIMVI cells after 48 hrs by sulforhodamine B assay; procedure, shortened: as §1
[30] = system: Malme-3M; test: Anticancer activity against human MALME-3M cells after 48 hrs by sulforhodamine B assay; procedure, shortened: as §1
[31] = system: M14; test: Anticancer activity against human M14 cells after 48 hrs by sulforhodamine B assay; procedure, shortened: as §1
[32] = system: SK-MEL-2; test: Anticancer activity against human SK-MEL-2 cells after 48 hrs by sulforhodamine B assay; procedure, shortened: as §1
[33] = system: SK-MEL-28; test: Anticancer activity against human SK-MEL-28 cells after 48 hrs by sulforhodamine B assay; procedure, shortened: as §1
[34] = system: SK-MEL-5; test: Anticancer activity against human SK-MEL-5 cells after 48 hrs by sulforhodamine B assay; procedure, shortened: as §1
[35] = system: UACC-257; test: Anticancer activity against human UACC257 cells after 48 hrs by sulforhodamine B assay; procedure, shortened: as §3
[36] = system: UACC-62; test: Anticancer activity against human UACC62 cells after 48 hrs by sulforhodamine B assay; procedure, shortened: as §3
[37] = system: IGROV-1; test: Anticancer activity against human IGROV1 cells after 48 hrs by sulforhodamine B assay; procedure, shortened: as §1
[38] = system: OVCAR-3; test: Anticancer activity against human OVCAR-3 cells after 48 hrs by sulforhodamine B assay; procedure, shortened: as §1
[39] = system: OVCAR-4; test: Anticancer activity against human OVCAR4 cells after 48 hrs by sulforhodamine B assay; procedure, shortened: as §1
[40] = system: OVCAR-5; test: Anticancer activity against human OVCAR5 cells after 48 hrs by sulforhodamine B assay; procedure, shortened: as §1
[41] = system: OVCAR-8; test: Anticancer activity against human OVCAR8 cells after 48 hrs by sulforhodamine B assay; procedure, shortened: as §1
[42] = system: SK-OV-3; test: Anticancer activity against human SKOV3 cells after 48 hrs by sulforhodamine B assay; procedure, shortened: as §1
[43] = system: 786-0; test: Anticancer activity against human 786-0 cells after 48 hrs by sulforhodamine B assay; procedure, shortened: as §1
[44] = system: A498; test: Anticancer activity against human A498 cells after 48 hrs by sulforhodamine B assay; procedure, shortened: as §1
[45] = system: ACHN; test: Anticancer activity against human ACHN cells after 48 hrs by sulforhodamine B assay; procedure, shortened: as §1
[46] = system: CAKI-1; test: Anticancer activity against human Caki1 cells after 48 hrs by sulforhodamine B assay; procedure, shortened: as §1
[47] = system: RXF 393; test: Anticancer activity against human RXF393 cells after 48 hrs by sulforhodamine B assay; procedure, shortened: as §1
[48] = system: SN12C; test: Anticancer activity against human SN12C cells after 48 hrs by sulforhodamine B assay; procedure, shortened: as §3
[49] = system: TK-10; test: Anticancer activity against human TK10 cells after 48 hrs by sulforhodamine B assay; procedure, shortened: as §3
[50] = system: UO-31; test: Anticancer activity against human UO31 cells after 48 hrs by sulforhodamine B assay; procedure, shortened: as §3
[51] = system: PC-3; test: Anticancer activity against human PC3 cells after 48 hrs by sulforhodamine B assay; procedure, shortened: as §1
[52] = system: DU-145; test: Anticancer activity against human DU145 cells after 48 hrs by sulforhodamine B assay; procedure, shortened: as §1
[53] = system: MCF7; test: Anticancer activity against human MCF7 cells after 48 hrs by sulforhodamine B assay; procedure, shortened: as §1
[54] = system: NCI/ADR-RES; test: Anticancer activity against human NCI/ADR-RES cells after 48 hrs by sulforhodamine B assay; procedure, shortened: as §1
[55] = system: MDA-MB-231; test: Anticancer activity against human MDA-MB-231 cells after 48 hrs by sulforhodamine B assay; procedure, shortened: as §1
[56] = system: Hs-578T; test: Anticancer activity against human Hs 578T cells after 48 hrs by sulforhodamine B assay; procedure, shortened: as §1
[57] = system: MDA-MB-435; test: Anticancer activity against human MDA-MB-435 cells after 48 hrs by sulforhodamine B assay; procedure, shortened: as §1
[58] = system: MDA-N; test: Anticancer activity against human MDA-N cells after 48 hrs by sulforhodamine B assay; procedure, shortened: as §1
[59] = system: BT-549; test: Anticancer activity against human BT549 cells after 48 hrs by sulforhodamine B assay; procedure, shortened: as §1
[60] = system: T47D; test: Anticancer activity against human T47D cells after 48 hrs by sulforhodamine B assay; procedure, shortened: as §3
[61] = system: NCI-H460; test: Anticancer activity against human NCI-H460 cells assessed as cell growth at 100 uM after 48 hrs by Alamar blue assay relative to control; conditions: NCI-H460, 48 h, read-out: Activity
Procedure, shortened: (§4)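 NCI one-dose pre-test on MCF7, NCI-H460 and SF-268. Cells were inoculated and preincubated, then exposed to a single 10^-4 M concentration for 48 h. End-point was alamar blue. Results are percent growth versus untreated control cells, with negative values indicating cell kill.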

[62] = system: MCF7; test: Anticancer activity against human MCF7 cells assessed as cell growth at 100 uM after 48 hrs by Alamar blue assay relative to control; conditions: MCF7, 48 h, read-out: Activity; procedure, shortened: as §4
[63] = system: SF-268; test: Anticancer activity against human SF268 cells assessed as cell growth at 100 uM after 48 hrs by Alamar blue assay relative to control; conditions: SF-268, 48 h, read-out: Activity; procedure, shortened: as §4

## FC(F)(F)C(=Cc1nc2ccccc2s1)C(F)(F)F
[1]
  logGI50: inactive
[2]
  logGI50: inactive
[3]
  logGI50: inactive
[4]
  logGI50: inactive
[5]
  logGI50: inactive
[6]
  logGI50: inactive
[7]
  logGI50: inactive
[8]
  logGI50: inactive
[9]
  logGI50: inactive
[10]
  logGI50: inactive
[11]
  logGI50: inactive
[12]
  logGI50: inactive
[13]
  logGI50: inactive
[14]
  logGI50: inactive
[15]
  logGI50: inactive
[16]
  logGI50: inactive
[17]
  logGI50: inactive
[18]
  logGI50: inactive
[19]
  logGI50: inactive
[20]
  logGI50: inactive
[21]
  logGI50: inactive
[22]
  logGI50: inactive
[23]
  logGI50: inactive
[24]
  logGI50: inactive
[25]
  logGI50: inactive
[26]
  logGI50: inactive
[27]
  logGI50: inactive
[28]
  logGI50: inactive
[29]
  logGI50: inactive
[30]
  logGI50: inactive
[31]
  logGI50: inactive
[32]
  logGI50: inactive
[33]
  logGI50: inactive
[34]
  logGI50: inactive
[35]
  logGI50: inactive
[36]
  logGI50: inactive
[37]
  logGI50: inactive
[38]
  logGI50: inactive
[39]
  logGI50: inactive
[40]
  logGI50: inactive
[41]
  logGI50: inactive
[42]
  logGI50: inactive
[43]
  logGI50: inactive
[44]
  logGI50: inactive
[45]
  logGI50: inactive
[46]
  logGI50: inactive
[47]
  logGI50: inactive
[48]
  logGI50: inactive
[49]
  logGI50: inactive
[50]
  logGI50: inactive
[51]
  logGI50: inactive
[52]
  logGI50: inactive
[53]
  logGI50: inactive
[54]
  logGI50: inactive
[55]
  logGI50: inactive
[56]
  logGI50: inactive
[57]
  logGI50: inactive
[58]
  logGI50: inactive
[59]
  logGI50: inactive
[60]
  logGI50: inactive

## CC(NC(=O)Nc1nccs1)(C(F)(F)F)C(F)(F)F
[61]
  growth at 100 µM: 49%
[62]
  growth at 100 µM: 59%
[63]
  growth at 100 µM: 74%
